# Data as given in ChEMBL document CHEMBL4020804, “Minor phenolics from Angelica keiskei and their proliferative effects on Hep3B cells” (Bioorg Med Chem Lett, 2017).
# Tests used:
# [1] = test system: Hep 3B2; experiment: Cytoprotective activity against GOX-induced oxidative stress in human Hep3B cells assessed as cell survival at 100 uM treated for 5 hrs with 15 mU/ml GOX challenge by MTT assay (reference value: 41.51 +/- 1.39%); format: functional; details: read-out: Survival
# [2] = test system: Hep 3B2; experiment: Proliferative activity against human Hep3B cells assessed as cell viability at 100 uM after 4 days by cell counting method relative to control; format: functional; details: 96 h, read-out: Activity
# Outline: (§1)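 Hep3B kept in DMEM/10% FBS, 37°C, 5% CO2, then seeded at 1×10^5 cells/ml in medium containing compound (0.1–100 μM; DMSO-only control) in monolayer. Cells were checked daily by microscope for attachment and morphology, and counted after 4 days, in triplicate, in three independent experiments. Counts are given as % of the 0 μM group.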
# [3] = test system: NIH3T3; experiment: Cytoprotective activity against GOX-induced oxidative stress in mouse NIH/3T3 cells assessed as cell survival at 10 uM treated for 5 hrs with 15 mU/ml GOX challenge by MTT assay (reference value: 42.71 +/- 2.10%); format: functional; details: NIH3T3, 5 h, read-out: Survival
# [4] = test system: Hep 3B2; experiment: Cytoprotective activity against GOX-induced cytotoxicity in human Hep3B cells assessed as LDH release at 0.1 uM treated for 5 hrs with 15 mU/ml GOX challenge by spectrophotometric method (reference value: 60.94 +/- 1.18%); format: functional
# [5] = test system: Hep 3B2; experiment: Cytoprotective activity against GOX-induced oxidative stress in human Hep3B cells assessed as cell survival at 0.1 uM treated for 5 hrs with 15 mU/ml GOX challenge by MTT assay (reference value: 41.51 +/- 1.39%); format: functional; details: read-out: Survival
# [6] = test system: NIH3T3; experiment: Cytoprotective activity against GOX-induced cytotoxicity in mouse NIH/3T3 cells assessed as LDH release at 0.1 uM treated for 5 hrs with 15 mU/ml GOX challenge by spectrophotometric method (reference value: 63.34 +/- 1.85%); format: functional
# [7] = test system: NIH3T3; experiment: Cytoprotective activity against GOX-induced cytotoxicity in mouse NIH/3T3 cells assessed as LDH release at 10 uM treated for 5 hrs with 15 mU/ml GOX challenge by spectrophotometric method (reference value: 63.34 +/- 1.85%); format: functional
# [8] = test system: Hep 3B2; experiment: Proliferative activity against human Hep3B cells assessed as cell viability at 1 uM after 4 days by cell counting method relative to control; format: functional; details: 96 h, read-out: Activity; outline: as §1
# [9] = test system: NIH3T3; experiment: Cytoprotective activity against GOX-induced oxidative stress in mouse NIH/3T3 cells assessed as cell survival at 100 uM treated for 5 hrs with 15 mU/ml GOX challenge by MTT assay (reference value: 42.71 +/- 2.10%); format: functional; details: NIH3T3, 5 h, read-out: Survival
# [10] = test system: Hep 3B2; experiment: Cytoprotective activity against GOX-induced cytotoxicity in human Hep3B cells assessed as LDH release at 100 uM treated for 5 hrs with 15 mU/ml GOX challenge by spectrophotometric method (reference value: 60.94 +/- 1.18%); format: functional
# [11] = test system: NIH3T3; experiment: Cytoprotective activity against GOX-induced oxidative stress in mouse NIH/3T3 cells assessed as cell survival at 1 uM treated for 5 hrs with 15 mU/ml GOX challenge by MTT assay (reference value: 42.71 +/- 2.10%); format: functional; details: NIH3T3, 5 h, read-out: Survival
# [12] = test system: NIH3T3; experiment: Cytoprotective activity against GOX-induced oxidative stress in mouse NIH/3T3 cells assessed as cell survival at 0.1 uM treated for 5 hrs with 15 mU/ml GOX challenge by MTT assay (reference value: 42.71 +/- 2.10%); format: functional; details: NIH3T3, 5 h, read-out: Survival
# [13] = test system: NIH3T3; experiment: Cytoprotective activity against GOX-induced cytotoxicity in mouse NIH/3T3 cells assessed as LDH release at 100 uM treated for 5 hrs with 15 mU/ml GOX challenge by spectrophotometric method (reference value: 63.34 +/- 1.85%); format: functional
# [14] = test system: Hep 3B2; experiment: Proliferative activity against human Hep3B cells assessed as cell viability after 4 days by cell counting method; format: functional, cell-based; outline: as §1
# [15] = test system: Hep 3B2; experiment: Cytotoxicity against human Hep3B cells assessed as effect on cell attachment at 0.1 to 100 uM measured every day during 4 days incubation period by microscopic method; format: cell-based; details: hep 3b2, 96 h; outline: as §1
# [16] = test system: NIH3T3; experiment: Cytoprotective activity against GOX-induced oxidative stress in mouse NIH/3T3 cells assessed as increase in cell survival treated for 5 hrs with 15 mU/ml GOX challenge by MTT assay; format: functional, cell-based
# Outline: (§2)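 Cells plated at 7×10^4 per well; next day exposed for 5 h to compound (0.1–100 μM) with 15 mU/ml glucose oxidase in growth medium. Viability expressed relative to GOX-free cells; α-tocopherol positive control.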
# [17] = test system: Hep 3B2; experiment: Cytoprotective activity against GOX-induced oxidative stress in human Hep3B cells assessed as cell survival at 10 uM treated for 5 hrs with 15 mU/ml GOX challenge by MTT assay (reference value: 41.51 +/- 1.39%); format: functional; details: read-out: Survival
# [18] = test system: Hep 3B2; experiment: Proliferative activity against human Hep3B cells assessed as cell viability at 10 uM after 4 days by cell counting method relative to control; format: functional; details: 96 h, read-out: Activity; outline: as §1
# [19] = test system: NIH3T3; experiment: Cytoprotective activity against GOX-induced cytotoxicity in mouse NIH/3T3 cells assessed as decrease in LDH release treated for 5 hrs with 15 mU/ml GOX challenge by spectrophotometric method; format: functional, cell-based
# [20] = test system: Hep 3B2; experiment: Proliferative activity against human Hep3B cells assessed as cell viability at 0.1 uM after 4 days by cell counting method relative to control; format: functional; details: 96 h, read-out: Activity; outline: as §1
# [21] = test system: Hep 3B2; experiment: Cytoprotective activity against GOX-induced cytotoxicity in human Hep3B cells assessed as decrease in LDH release treated for 5 hrs with 15 mU/ml GOX challenge by spectrophotometric method; format: functional, cell-based
# [22] = test system: Hep 3B2; experiment: Cytoprotective activity against GOX-induced cytotoxicity in human Hep3B cells assessed as LDH release at 10 uM treated for 5 hrs with 15 mU/ml GOX challenge by spectrophotometric method (reference value: 60.94 +/- 1.18%); format: functional
# [23] = test system: Hep 3B2; experiment: Cytotoxicity against human Hep3B cells assessed as effect on cell morphology at 0.1 to 100 uM measured every day during 4 days incubation period by microscopic method; format: cell-based; details: hep 3b2, 96 h; outline: as §1
# [24] = test system: Hep 3B2; experiment: Cytoprotective activity against GOX-induced cytotoxicity in human Hep3B cells assessed as LDH release at 1 uM treated for 5 hrs with 15 mU/ml GOX challenge by spectrophotometric method (reference value: 60.94 +/- 1.18%); format: functional
# [25] = test system: Hep 3B2; experiment: Cytoprotective activity against GOX-induced oxidative stress in human Hep3B cells assessed as increase in cell survival treated for 5 hrs with 15 mU/ml GOX challenge by MTT assay; format: functional, cell-based; outline: as §2
# [26] = test system: NIH3T3; experiment: Cytoprotective activity against GOX-induced cytotoxicity in mouse NIH/3T3 cells assessed as LDH release at 1 uM treated for 5 hrs with 15 mU/ml GOX challenge by spectrophotometric method (reference value: 63.34 +/- 1.85%); format: functional
# [27] = test system: Hep 3B2; experiment: Cytoprotective activity against GOX-induced oxidative stress in human Hep3B cells assessed as cell survival at 1 uM treated for 5 hrs with 15 mU/ml GOX challenge by MTT assay (reference value: 41.51 +/- 1.39%); format: functional; details: read-out: Survival
smiles,measurement,setting,value
CC(C)C(=O)O[C@@H]1Cc2c(ccc3ccc(=O)oc23)OC1(C)C,viability at 100 µM,[1],82.3%
same,viability at 100 µM,[2],147%
same,viability at 10 µM,[3],67.4%
same,Activity,[4],28.99%
same,viability at 0.1 µM,[5],44.8%
same,Activity,[6],31.31%
same,Activity,[7],19.53%
same,viability at 1 µM,[8],101%
same,viability at 100 µM,[9],83.1%
same,Activity,[10],7.64%
same,viability at 1 µM,[11],55.6%
same,viability at 0.1 µM,[12],45.7%
same,Activity,[13],8.13%
same,Activity,[14],Dose-dependent effect
same,Activity,[15],Non-Toxic
same,Activity,[16],Dose-dependent effect
same,viability at 10 µM,[17],66.5%
same,viability at 10 µM,[18],110%
same,Activity,[19],Dose-dependent effect
same,viability at 0.1 µM,[20],100%
same,Activity,[21],Dose-dependent effect
same,Activity,[22],18.04%
same,Activity,[23],Non-Toxic
same,Activity,[24],23.78%
same,Activity,[25],Dose-dependent effect
same,Activity,[26],25.89%
same,viability at 1 µM,[27],56.1%
C=C(C)[C@H]1CC[C@](C)([C@@H](O)Cc2c(O)ccc(C(=O)/C=C/c3ccc(O)cc3)c2O)O1 (racemic),viability at 100 µM,[1],76.8%
same,viability at 100 µM,[2],116%
same,viability at 10 µM,[3],66.4%
same,Activity,[4],26.09%
same,viability at 0.1 µM,[5],45.2%
same,Activity,[6],28.31%
same,Activity,[7],15.76%
same,viability at 1 µM,[8],101%
same,viability at 100 µM,[9],81.8%
same,Activity,[10],6.99%
same,viability at 1 µM,[11],61.4%
same,viability at 0.1 µM,[12],44.9%
same,Activity,[13],6.22%
same,Activity,[14],Dose-dependent effect
same,Activity,[15],Non-Toxic
same,Activity,[16],Dose-dependent effect
same,viability at 10 µM,[17],65.4%
same,viability at 10 µM,[18],102%
same,Activity,[19],Dose-dependent effect
same,viability at 0.1 µM,[20],100%
same,Activity,[21],Dose-dependent effect
same,Activity,[22],14.03%
same,Activity,[23],Non-Toxic
same,Activity,[24],20.91%
same,Activity,[25],Dose-dependent effect
same,Activity,[26],20.91%
same,viability at 1 µM,[27],60.5%
C/C(=C\Cc1c(O)ccc(C(=O)/C=C/c2ccc(O)cc2)c1O)CCC(=O)O,viability at 100 µM,[1],74.1%
same,viability at 100 µM,[2],115%
same,viability at 10 µM,[3],57.8%
same,Activity,[4],30.97%
same,viability at 0.1 µM,[5],44.3%
same,Activity,[6],36.37%
same,Activity,[7],18.78%
same,viability at 1 µM,[8],100%
same,viability at 100 µM,[9],74.5%
same,Activity,[10],7.6%
same,viability at 1 µM,[11],44.7%
same,viability at 0.1 µM,[12],43.2%
same,Activity,[13],6.96%
same,Activity,[14],Dose-dependent effect
same,Activity,[15],Non-Toxic
same,Activity,[16],Dose-dependent effect
same,viability at 10 µM,[17],57.1%
same,viability at 10 µM,[18],107%
same,Activity,[19],Dose-dependent effect
same,viability at 0.1 µM,[20],100%
same,Activity,[21],Dose-dependent effect
same,Activity,[22],16.93%
same,Activity,[23],Non-Toxic
same,Activity,[24],20.34%
same,Activity,[25],Dose-dependent effect
same,Activity,[26],20.71%
same,viability at 1 µM,[27],45.5%
O=C1CC(c2ccc(O)cc2)Oc2cc(O)ccc21 (racemic),viability at 100 µM,[1],112%
same,viability at 100 µM,[2],135%
same,viability at 10 µM,[3],111%
same,Activity,[4],11.57%
same,viability at 0.1 µM,[5],70.7%
same,Activity,[6],18.42%
same,Activity,[7],5.51%
same,viability at 1 µM,[8],104%
same,viability at 100 µM,[9],126%
same,Activity,[10],3.82%
same,viability at 1 µM,[11],88.4%
same,viability at 0.1 µM,[12],74.1%
same,Activity,[13],2.63%
same,Activity,[14],Dose-dependent effect
same,Activity,[15],Non-Toxic
same,Activity,[16],Dose-dependent effect
same,viability at 10 µM,[17],98.8%
same,viability at 10 µM,[18],112%
same,Activity,[19],Dose-dependent effect
same,viability at 0.1 µM,[20],100%
same,Activity,[21],Dose-dependent effect
same,Activity,[22],4.93%
same,Activity,[23],Non-Toxic
same,Activity,[24],6.83%
same,Activity,[25],Dose-dependent effect
same,Activity,[26],7.85%
same,viability at 1 µM,[27],88.4%
